TAAR1 ag – human TAAR1 agonism. CHO RD-HGA16 TAAR1, Fluo-8 calcium fluorescence; vehicle wells 0%, saturating PEA agonist 100%. activation, % at 3 µM. actives 0.99% (n = 360,000);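 active means activation above the mean activation of all test compounds in the run plus 3 SD, cut at about 38% in these data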
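Test system: RD-HGA16 (CHO) cells co-expressing Gα16 and hTAAR1; dosing: one-point dosing at 3 µM (nominal); timing: 17-24 h seeding, 75 min 37 °C dye, 30 min RT; signal: kinetic Fluo-8 calcium fluorescence; read-out basis: % activation relative to PEA EC100 response; controls: DMSO and PEA EC100; replicates: n 1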
GPR7 antag – blocks human GPR7 receptor signaling; P48145; GPR7-expressing cells, fluorescence antagonist assay; inhibition, % at 4.4 µM; actives 1.1% (n = 290,000); in the data active means inhibition above about 16%, passing the limit was not always enough;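 further: cells stimulated with the agonist NPW; 0% = agonist with vehicle and 100% = vehicle without agonist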
TAAR1 antag – human TAAR1 antagonism; Q96RJ0; CHO RD-HGA16 TAAR1, Fluo-8 calcium fluorescence, antagonist; AID 624466; inhibition, % at 3 µM; actives 1.5% (n = 360,000);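 active means inhibition above a per-plate cutoff, the mean inhibition of test compounds on that plate plus 3 SD, cut at about 49% in these data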;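 further: 0% = DMSO plus EC80 beta-PEA response and 100% = DMSO alone without agonist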
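System: CHO RD-HGA16 cells bearing hTAAR1. Reagent: EC80 β-phenethylamine stimulus. Schedule: seeding 17-24 h prior, 75-min 37 °C, 30-min RT dye loading. Signal: Fluo-8 intracellular calcium dye fluorescence, real-time kinetic reads. Read-out: % inhibition from peak post-agonist over basal fluorescence ratio. Benchmarks: vehicle wells and EC80 agonist wells. Replicates: n of 1.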
CHO parental Ca – counter-screen: ATP calcium response change in parental CHO cells | parental CHO-K1, ATP-induced calcium, Fluo-8 fluorescence | inhibition, % at 5.6 µM | actives 0.63% (n = 330,000);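 active means inhibition above that plate's mean sample inhibition plus 3 SD, cut at about 26% in these data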;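 further: 0% = ATP-challenged DMSO wells and 100% = DMSO wells without ATP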
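Measured by: calcium-sensitive Fluo-8 fluorescence / Test system: CHO parental line / Controls: ATP-challenged DMSO wells low, unchallenged DMSO wells high / Measure: % inhibition / Compound: single nominal dose of 5.6 µM per compound / Replicates: single well per compound, no replicates / Reagent: ATP as calcium-mobilizing challenge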
OX1R antag-1 – antagonists of human orexin 1 receptor (OX1R); O43613; OX1R-expressing cells, FRET antagonist read-out; actives 1.8% (n = 330,000); inhibition, % at 6.6 µM; in the data active means inhibition mostly above about 38%, no sharp cut-off; inactive means mostly below about 40%;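 further: 0% = agonist challenge alone and 100% = reference antagonist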
Target sequence (O43613 whole entry, looked up): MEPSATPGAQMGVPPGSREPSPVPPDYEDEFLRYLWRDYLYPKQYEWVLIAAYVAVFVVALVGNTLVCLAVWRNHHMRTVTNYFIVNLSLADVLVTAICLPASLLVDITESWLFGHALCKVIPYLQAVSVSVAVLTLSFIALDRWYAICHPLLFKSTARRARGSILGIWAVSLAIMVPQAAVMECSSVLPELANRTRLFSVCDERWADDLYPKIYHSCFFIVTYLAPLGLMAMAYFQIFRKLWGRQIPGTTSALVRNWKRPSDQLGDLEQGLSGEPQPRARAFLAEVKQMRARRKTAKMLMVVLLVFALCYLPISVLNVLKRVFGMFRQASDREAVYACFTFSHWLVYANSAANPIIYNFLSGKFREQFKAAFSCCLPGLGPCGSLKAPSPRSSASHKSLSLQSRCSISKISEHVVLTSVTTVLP
OX1R antag-2 – blocks the human orexin 1 receptor. O43613. CHO/OX1R cells, Fluo-8 calcium fluorescence, orexin A. inhibition, % at 5 µM. actives 0.43% (n = 330,000). AID 434989;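 active means inhibition above its plate's threshold, mean inhibition of all tested compounds on the plate plus 3 SD, cut at about 37% in these data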;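 further: 0% = orexin A challenge wells and 100% = SB-334867-A antagonist wells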
* = called active by the depositor; . = not tested or not shown. Rows were chosen to be rich in hits. Some 4.6% of all compounds tested hit in one or more screens of this group.

SMILES	TAAR1 ag	GPR7 antag	TAAR1 antag	CHO parental Ca	OX1R antag-1	OX1R antag-2
Cc1ccccc1NC(=O)c1cccc(N2C(=O)C3C4CC(C(Br)C4Br)C3C2=O)c1 (stereo not given)	41*	18	73*	.	.	.
Cc1ccnc(NC(=O)COc2ccc3oc4c(c3c2)CCCC4)c1	13	-4	26	-33	54*	7
Nc1ccn([C@@H]2O[C@H](C(=O)N[C@H](Cc3ccccc3)C(=O)N3CCSC3)[C@@H](O)[C@H]2O)c(=O)n1	0	.	0	.	.	.
O=C(NCc1ccc(Cl)s1)C1CCC(=O)N(CCc2ccccn2)C1 (stereo not given)	0	-2	-5	-9	14	-29
CC(C)(C)C(=O)/C(=C/c1ccc(Cl)cc1)n1cncn1	-1	-2	-13	.	.	.
COc1ccccc1NNC(=O)c1cc(C(C)(C)C)nn1Cc1ccccc1	3	-12	49*	-13	55	-26
CCOc1ccc(C(CC(=O)O)NC(=O)c2ccco2)cc1OC (stereo not given)	3	-4	-3	4	-6	-29
COC(=O)c1sc(-c2ccc(C(C)(C)C)cc2)cc1NC(=O)CCC(=O)O	11	-7	51*	31	19	31
CCOC(=O)C1=C(COC(=O)c2ccccc2OC)NC(=O)NC1C (stereo not given)	14	.	49*	.	.	.
Cc1nnc(N/N=C\c2ccc(-c3ccccc3[N+](=O)[O-])o2)n1N	2	-7	-1	-5	56*	-13
CC1NC(=O)c2ccccc2-n2c1nc1ccc(F)cc1c2=O (stereo not given)	1	.	-2	.	.	.
c1ccc(-c2ccncn2)cc1	2	.	-15	.	.	.
CCC(C(=O)Nc1c(C)cccc1C)n1c(-c2ccc(-c3ccccc3)cc2)nc2ccccc21 (stereo not given)	0	.	-45	.	.	.
COC(=O)c1ccc(C2N=C(c3cccs3)CC(c3ccccc3O)N2)cc1 (stereo not given)	9	-2	-13	42*	72*	4
CCc1c(-c2ccc(F)cc2F)ncn1CCc1ccccc1OC	15	.	1	.	.	.
O=C(O)c1ccc(C(=O)c2ccc3c(c2)C(=O)N(CCO)C3=O)cc1	2	-13	-3	9	74*	-4
COc1ccc(N(CC(=O)NCCSCc2ccco2)S(=O)(=O)c2ccccc2)cc1OC	3	3	12	-28	24	-12
N/C(=N\OC(=O)c1ccc([N+](=O)[O-])cc1Cl)c1ccccn1	1	-6	-24	-16	54*	-28
COc1cc(OC)c(C(=O)O/N=C(\N)c2ccc(C)cc2)cc1OC	-2	11	-4	-15	36*	-23
Cc1ccc(/C=C2/NC(=O)N(Cc3ccccc3)C2=O)s1	40*	2	35	21	2	20
Cc1c(O)ccc2c(-c3ccccc3)cc(=O)oc12	7	0	32	16	11	-9
O=C(CN1CCN(C(=O)c2cccc(-n3cnnn3)c2)CC1)Nc1ccccc1Cl	1	.	-6	-5	9	-6
O=C(c1ccc(COc2ccccc2)o1)N1CCN(S(=O)(=O)c2ccccc2Cl)CC1	8	.	51*	0	20	9
O=C(COC(=O)c1cc(=O)c2ccccc2o1)Nc1ccc2ccccc2c1	40*	-1	-25	-7	13	-5
O=C(NC1CCCCC1)C1c2ccccc2OCC(=O)N1Cc1ccccc1 (stereo not given)	2	.	-6	.	.	.
SMILES	TAAR1 ag	GPR7 antag	TAAR1 antag	CHO parental Ca	OX1R antag-1	OX1R antag-2
CCOc1ccc(/C=N/NC(=O)c2ccccc2Cl)cc1CN1CC2CC(C1)c1cccc(=O)n1C2 (stereo not given)	-2	.	8	-30	37*	-15
CCCCc1c(-c2cccc(F)c2)ncn1CCc1ccccc1OC	19	.	34	.	.	.
CCN(C(=S)Nc1cccc2ccccc12)c1ccccc1	0	.	2	.	.	.
Oc1ccc2ccccc2c1C=NCc1cn2ccsc2n1	-1	-3	-21	-2	65*	-2
CCOC(=O)[C@@H](NC(=O)/C=C/[C@H]1O[C@@H](n2cc(C)c(=O)[nH]c2=O)C[C@@H]1O)C(C)C	2	.	2	.	.	.
COc1cccc(CNC(=O)c2ccc(S(=O)(=O)N3CCCCC3)cc2)c1	9	.	51*	.	.	.
Cc1c(Cl)cccc1NC(=O)Cn1nc(C)n2cccc2c1=O	-1	-3	-8	-11	-2	-18
COc1ccccc1NC(=O)COC(=O)CN1C(=O)C(=O)c2ccccc21	1	9	-2	-7	34	21
COc1ccccc1CNS(=O)(=O)c1cc2c3c(c1)C(C)C(=O)N3CCC2 (stereo not given)	2	-11	-15	-16	12	4
CCOC(=O)CCCCCC(=O)Nc1ccc2c(c1)C(=O)N([C@H](C)CO)C[C@H](C)[C@@H](CN(C)C(=O)Nc1ccccc1)OCCCC[C@@H](C)O2	-1	.	5	.	.	.
CC(=O)N1N=C(N)SC1(C)C	7	-24	19	-2	12	-10
Clc1ccc(OCCN2CCN(c3ncnc4sccc34)CC2)cc1	13	20*	17	11	49*	5
CC(=O)c1cn(CCOc2ccccc2C)c2ccccc12	10	26	27	41*	37	22
COc1ccccc1/C=N/NC(=O)c1cc2c(ccc3ccccc32)o1	1	-15	16	-18	65*	-1
N#CCc1nc2ccc(S(=O)(=O)N3CCOCC3)cc2s1	6	5	-1	35*	6	41*
Cc1ccc(Nc2ccc([N+](=O)[O-])nc2[N+](=O)[O-])cc1	1	4	-7	-8	62*	2
N#C/C(=N\Nc1cccc(C(F)(F)F)c1)C(=O)c1ccsc1	2	15	-25	1	55*	36
N#Cc1ccc(S(=O)(=O)N2CCCc3nc(-c4ccc(Br)cc4)ccc32)cc1	2	.	-6	.	.	.
Cc1cccc(C)c1NC(=O)COC(=O)c1c2c(nc3ccccc13)/C(=C\c1ccc3c(c1)OCO3)CCC2	26	4	53*	38	39	45
C/C(=N\NC1=NCCN1)c1ccc(N)c([N+](=O)[O-])c1	5	2	-4	-3	33	-8
COc1ccccc1N(CC(=O)NCCSCc1ccco1)S(=O)(=O)c1ccccc1	8	-3	39	-34	51*	23
COc1ccc(NC(=S)NC23CC4CC(CC(C4)C2)C3)cc1OC	0	-11	-15	-5	44	-22
COc1cccc(-c2ccc(C#N)c(SCC(=O)NCCc3cccc(Cl)c3)n2)c1	8	2	72*	-9	17	2

Screening data from PubChem BioAssay.
